From ChEMBL document CHEMBL1156749 (Bioorg Med Chem Lett, 2009)

Legend:
[1] = target: Sodium-dependent dopamine transporter (Rattus norvegicus, UniProt P23977); test: Displacement of [3H]WIN-35428 from DAT in rat brain; format: tissue-based
Summary of the method: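 Radioligand displacement from monoamine transporters in rat brain tissue: [3H]WIN 35,428 for DAT, [3H]citalopram for SERT, [3H]nisoxetine for NET. Test agents were used as oxalate salts, and Ki was derived from displacement. Values are mean ± SEM of three experiments, each run in triplicate.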

[2] = target: Sodium-dependent serotonin transporter (Rattus norvegicus, UniProt P31652); test: Displacement of [3H]citalopram from SERT in rat brain; format: tissue-based
Transporter = Transporter (Rattus norvegicus, UniProt Q63380); test: Displacement of [3H]nisoxetine from NET in rat brain; format: tissue-based
Rattus norvegicus [3] = organism: Rattus norvegicus; test: Selectivity ratio of Ki for rat DAT to Ki for SERT
Summary of the method: (§1)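 Ratio of Ki values from rat brain tissue displacement assays: [3H]WIN 35,428 for DAT, [3H]citalopram for SERT, [3H]nisoxetine for NET. Test agents were oxalate salts. Each Ki is the mean of three experiments run in triplicate.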

Rattus norvegicus [4] = organism: Rattus norvegicus; test: Selectivity ratio of Ki for rat NET to Ki for DAT; summary of the method: as §1
Rattus norvegicus [5] = organism: Rattus norvegicus; test: Selectivity ratio of Ki for rat NET to Ki for SERT; summary of the method: as §1

Sequence of Transporter (Q63380 whole entry): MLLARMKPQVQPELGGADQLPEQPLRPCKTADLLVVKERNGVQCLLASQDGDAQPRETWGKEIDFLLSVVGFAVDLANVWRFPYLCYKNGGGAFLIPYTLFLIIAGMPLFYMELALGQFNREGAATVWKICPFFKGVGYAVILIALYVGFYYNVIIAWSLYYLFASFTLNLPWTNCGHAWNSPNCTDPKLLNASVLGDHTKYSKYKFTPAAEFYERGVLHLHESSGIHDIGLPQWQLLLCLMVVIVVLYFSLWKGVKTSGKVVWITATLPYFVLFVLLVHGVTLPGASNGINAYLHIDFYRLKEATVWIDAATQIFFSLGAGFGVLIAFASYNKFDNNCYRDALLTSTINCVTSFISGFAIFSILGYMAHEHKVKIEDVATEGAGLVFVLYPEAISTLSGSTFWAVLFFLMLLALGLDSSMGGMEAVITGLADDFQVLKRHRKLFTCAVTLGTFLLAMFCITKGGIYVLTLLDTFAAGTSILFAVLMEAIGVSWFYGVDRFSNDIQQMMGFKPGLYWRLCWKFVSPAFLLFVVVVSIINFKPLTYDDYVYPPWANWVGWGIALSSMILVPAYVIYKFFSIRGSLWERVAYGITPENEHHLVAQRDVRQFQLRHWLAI
Sequence of Sodium-dependent dopamine transporter (P23977 whole entry): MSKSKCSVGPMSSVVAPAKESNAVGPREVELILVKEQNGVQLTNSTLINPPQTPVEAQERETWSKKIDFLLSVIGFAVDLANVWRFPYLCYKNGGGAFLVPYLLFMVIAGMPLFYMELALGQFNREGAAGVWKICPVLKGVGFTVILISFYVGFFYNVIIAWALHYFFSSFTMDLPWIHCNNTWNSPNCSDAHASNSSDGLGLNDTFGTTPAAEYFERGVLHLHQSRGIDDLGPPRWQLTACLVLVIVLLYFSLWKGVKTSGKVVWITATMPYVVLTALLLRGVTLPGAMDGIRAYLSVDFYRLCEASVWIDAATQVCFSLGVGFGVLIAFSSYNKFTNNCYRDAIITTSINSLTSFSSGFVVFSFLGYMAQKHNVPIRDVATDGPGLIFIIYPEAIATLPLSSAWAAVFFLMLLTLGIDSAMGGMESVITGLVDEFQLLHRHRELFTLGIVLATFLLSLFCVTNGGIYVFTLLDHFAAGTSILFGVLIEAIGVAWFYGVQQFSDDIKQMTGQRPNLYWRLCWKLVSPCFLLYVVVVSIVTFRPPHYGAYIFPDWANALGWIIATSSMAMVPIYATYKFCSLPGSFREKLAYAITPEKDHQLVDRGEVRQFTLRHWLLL
Sequence of Sodium-dependent serotonin transporter (P31652 whole entry): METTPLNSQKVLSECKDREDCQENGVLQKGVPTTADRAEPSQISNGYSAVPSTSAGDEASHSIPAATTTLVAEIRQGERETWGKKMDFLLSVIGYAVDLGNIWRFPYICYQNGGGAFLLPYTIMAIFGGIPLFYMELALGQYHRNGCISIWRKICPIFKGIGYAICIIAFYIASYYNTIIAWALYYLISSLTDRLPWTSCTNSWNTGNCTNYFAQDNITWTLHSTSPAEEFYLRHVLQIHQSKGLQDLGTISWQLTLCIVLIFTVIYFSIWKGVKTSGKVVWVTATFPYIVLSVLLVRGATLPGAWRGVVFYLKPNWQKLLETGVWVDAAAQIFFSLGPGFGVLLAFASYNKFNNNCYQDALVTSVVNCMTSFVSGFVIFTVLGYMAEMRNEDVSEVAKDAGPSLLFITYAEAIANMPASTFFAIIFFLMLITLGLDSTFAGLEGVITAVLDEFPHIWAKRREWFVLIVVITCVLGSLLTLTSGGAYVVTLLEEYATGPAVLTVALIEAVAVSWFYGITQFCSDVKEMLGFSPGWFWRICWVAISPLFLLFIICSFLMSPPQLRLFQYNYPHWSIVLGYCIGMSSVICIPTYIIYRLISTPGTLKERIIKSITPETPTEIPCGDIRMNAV

Structure (SMILES)	Ki [1] [nM]	Ki [2] [nM]	Ki (Transporter) [nM]	Ratio (Rattus norvegicus [3])	Ratio (Rattus norvegicus [4])	Ratio (Rattus norvegicus [5])
Clc1ccc([C@]2(OCc3ccccc3)C[C@H]3CC[C@@H](C2)N3)cc1Cl	716	62	1230	11	1.7	20
FC(F)(F)c1ccc(C2=CC3CCC(C2)N3)cc1 (centres undefined)	1490	1.8	777	830	–	432
Clc1ccc(CO[C@@]2(c3ccc(Cl)c(Cl)c3)C[C@H]3CC[C@@H](C2)N3)cc1Cl	2930	4.7	2550	601	0.87	543
Clc1ccc([C@]2(OCc3ccccc3)C[C@H]3CC[C@@H](C2)N3)cc1	172	65	1720	2.7	10	26
Clc1ccc(CO[C@@]2(c3ccc(Cl)cc3)C[C@H]3CC[C@@H](C2)N3)cc1	63	0.1	2370	630	38	23700
Clc1ccc(C2=CC3CCC(C2)N3)cc1Cl (centres undefined)	16	0.3	20	53	1.3	67
Clc1ccc(CO[C@@]2(c3ccccc3)C[C@H]3CC[C@@H](C2)N3)cc1	22	6.1	101	3.6	4.6	17
Clc1ccc(C2=CC3CCC(C2)N3)cc1 (centres undefined)	231	2.8	120	83	0.52	43
C1=C(c2ccccc2)CC2CCC1N2 (centres undefined)	1220	176	1290	6.9	1.1	7.3
c1ccc(CO[C@@]2(c3ccccc3)C[C@H]3CC[C@@H](C2)N3)cc1	117	247	–	0.47	–	–
FC(F)(F)c1ccc([C@]2(OCc3ccccc3)C[C@H]3CC[C@@H](C2)N3)cc1	1390	534	5440	2.6	3.9	10
Clc1ccc(CO[C@@]2(c3ccccc3)C[C@H]3CC[C@@H](C2)N3)cc1Cl	16	0.061	996	258	62	16300
Fc1ccc(C2=CC3CCC(C2)N3)cc1 (centres undefined)	1060	–	–	8.2	1.9	–
Clc1ccc(CO[C@@]2(c3ccc(Cl)c(Cl)c3)C[C@H]3CC[C@@H](C2)N3)cc1	–	–	–	46	5.4	246
